Test results as given in ChEMBL document CHEMBL1124861, “Thermodynamics of the interaction of inhibitors with the binding site of recombinant human renin” (J Med Chem, 1990).
*1 amine or outer side, *2 acyl side, *3 side chain or, on linkers, in order; H or OH if unused. Where a SMILES comes first, the peptide text is derived from it. [ ]: non-standard residue; d: D form. The star is where a group is joined. ξ: configuration not given here. Sta(3ξ) = CC(C)C[C@H](N[*:1])C(O)CC(=O)[*:2]; Sta = CC(C)C[C@H](N)[C@@H](O)CC(=O)O; Isovaleryl = CC(C)CC(=O)*

Target: T1, Renin (Homo sapiens, UniProt P00797)
T1 sequence (P00797 whole entry): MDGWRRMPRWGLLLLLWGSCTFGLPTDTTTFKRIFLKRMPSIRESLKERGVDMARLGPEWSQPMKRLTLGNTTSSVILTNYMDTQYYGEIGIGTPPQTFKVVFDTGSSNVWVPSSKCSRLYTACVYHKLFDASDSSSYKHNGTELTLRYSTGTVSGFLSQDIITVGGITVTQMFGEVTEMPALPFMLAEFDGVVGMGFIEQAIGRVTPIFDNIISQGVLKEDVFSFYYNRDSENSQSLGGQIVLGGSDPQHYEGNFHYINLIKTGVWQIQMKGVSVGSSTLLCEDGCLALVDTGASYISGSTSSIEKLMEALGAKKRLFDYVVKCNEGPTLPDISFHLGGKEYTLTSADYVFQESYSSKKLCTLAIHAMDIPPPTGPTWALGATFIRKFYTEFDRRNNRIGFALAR
Assay: Dissociation constant (Kd) of renin inhibitor was determined over a temperature range of 8-37 degree by the fluorescence displacement assay
Summary of the method: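 Recombinant human renin, purified, with stock concentration set by amino acid analysis. Competitive displacement of a dansylated fluorescent peptide inhibitor, read on a spectrofluorometer in ratio mode at 8–37 °C. Unlabeled-inhibitor Kd was calculated from probe Kd, probe concentration, fraction of probe bound, total inhibitor and enzyme concentrations. Duplicates were run at two inhibitor concentrations, and van't Hoff plots were built.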

Row | Compound | Kd [nM]
1 | CC[C@H](C)[C@H](NC(=O)[C@@H](C[C@H](O)[C@H](CC(C)C)NC(=O)[C@H](Cc1cnc[nH]1)NC(=O)[C@H](Cc1ccccc1)NC(=O)[C@@H]1CCCN1C(C)=O)C(C)C)C(N)=O | 5.4
2 | CC(=O)N[C@@H](Cc1ccccc1)C(=O)N[C@@H](Cc1c[nH]cn1)C(=O)N[C@H](CN[C@@H](Cc1ccccc1)C(N)=O)Cc1ccccc1 | 220
3 | CC[C@H](C)[C@H](NC(=O)[C@@H](C[C@H](O)[C@H](CC(C)C)NC(=O)[C@H](Cc1cnc[nH]1)NC(=O)[C@H](Cc1ccccc1)NC(C)=O)C(C)C)C(N)=O | 370
4 | CCC(C)CNC(=O)[C@H](Cc1ccccc1)NC[C@H](Cc1ccccc1)NC(=O)[C@H](Cc1cnc[nH]1)NC(=O)[C@H](Cc1ccccc1)NC(=O)[C@@H]1CCCN1C(C)=O (stereo partly drawn) | 2.5
5 | CC(=O)N1CCC[C@H]1C(=O)N[C@@H](Cc1ccccc1)C(=O)N[C@@H](Cc1c[nH]cn1)C(=O)N[C@H](CN[C@@H](Cc1ccccc1)C(N)=O)Cc1ccccc1 | 29
6 | CC[C@H](C)[C@H](NC(=O)C[C@H](O)[C@H](CC(C)C)NC(=O)[C@H](Cc1cnc[nH]1)NC(=O)[C@H](Cc1ccccc1)NC(C)=O)C(N)=O (Ac-FH[Sta]I-NH2) | 204
7 | CC[C@H](C)[C@H](NC(=O)C[C@H](O)[C@H](CC(C)C)NC(=O)[C@H](Cc1c[nH]cn1)NC(=O)[C@H](Cc1ccccc1)NC(=O)[C@@H]1CCCN1C(=O)[C@H](Cc1c[nH]cn1)NC(C)=O)C(N)=O (Ac-HPFH[Sta]I-NH2) | 23
8 | CC[C@H](C)[C@H](NC(=O)CC(O)[C@H](CC(C)C)NC(=O)[C@H](Cc1c[nH]cn1)NC(=O)[C@H](Cc1ccccc1)NC(=O)[C@@H]1CCCN1C(=O)[C@H](Cc1c[nH]cn1)NC(=O)CC(C)C)C(=O)N[C@@H](Cc1ccccc1)C(N)=O (stereo partly drawn) (Isovaleryl-HPFH[Sta(3ξ)]IF-NH2) | 1.7
9 | H-PHPFHFFIHK-OH | 810

Further compounds by falling Kd, results first:

Row | Kd [nM] | Compound
10 | 1000 | CC[C@H](C)[C@H](NC(=O)[C@@H](C[C@H](O)[C@H](CC(C)C)NC(=O)[C@H](Cc1c[nH]cn1)NS(=O)(=O)c1cccc2c(N(C)C)cccc12)C(C)C)C(=O)NCc1ccccn1
11 | 98 | CC[C@H](C)[C@H](NC(=O)C[C@H](O)[C@H](CC(C)C)NC(=O)[C@H](Cc1c[nH]cn1)NC(=O)[C@H](Cc1ccccc1)NC(=O)[C@@H]1CCCN1C(C)=O)C(N)=O (Ac-PFH[Sta]I-NH2)
12 | 8 | CC[C@H](C)[C@H](NC(=O)[C@@H](NC[C@H](CC(C)C)NC(=O)[C@H](Cc1c[nH]cn1)NC(=O)[C@H](Cc1ccccc1)NC(=O)[C@@H]1CCCN1C(=O)[C@H](Cc1c[nH]cn1)NC(=O)[C@@H]1CCCN1)C(C)C)C(=O)N[C@@H](Cc1c[nH]cn1)C(=O)N[C@@H](CCCCN)C(=O)O
13 | 1.3 | CC[C@H](C)[C@H](NC(=O)[C@@H](C[C@H](O)[C@H](CC(C)C)NC(=O)[C@H](Cc1c[nH]cn1)NC(=O)[C@H](Cc1ccccc1)NC(=O)[C@H]1CCCN1C(C)=O)C(C)C)C(N)=O
